High-throughput results from PubChem.
An excerpt weighted towards active compounds, which were near 11% of everything screened.
S1P1 ag-PAM: S1P1 agonists and agonism potentiators, primary screen, cell-based, primary and confirmation screens, CRE-bla reporter; 0.57% of 56,000 active; activation, % at 9.5 µM; Sphingosine 1-phosphate receptor 1 (Homo sapiens), P21453; S1P1 CRE-bla cells, forskolin, beta-lactamase FRET, potentiator mode; S1P1 agonist co-added at EC20, 2 nM; 100% = saturating reference agonist, 0% = basal; AID 449, 2006;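 active = activation above a cutoff set at the mean activation of all tested compounds plus 3 SD, cut at about 54% in these data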;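 note: forskolin at 4 µM as EC80 and the EC20 agonist is SEW2871; 100% = SEW2871 at its EC100 plus forskolin at EC80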
M1 antagonist: antagonists of rat M1 muscarinic receptor | B-score at 10 µM | CHO-M1 cells, Fluo-4 calcium, ACh EC80 antagonist mode; stronger effect = lower value | 3.4% of 64,000 active | AID 628, 2007 | Muscarinic acetylcholine receptor M1 (Rattus norvegicus), P08482;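 active = calcium fluorescence response, raw or row-and-column corrected B-score, differing from the plate sample mean either way at a set confidence level, mostly lower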
S1P3 agonist: human S1P3 receptor agonists, primary screen, cell-based, primary and confirmation, NFAT-BLA reporter; S1P3 NFAT-BLA reporter cells, agonism, FRET ratio; relative to 1 µM S1P, basal subtracted; Sphingosine 1-phosphate receptor 3 (Homo sapiens), Q99500; activation, % at 4.5 µM; 0.1% of 60,000 active;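 active = activation above the screen-wide mean plus 3 SD, cut at about 4.5% in these data, passing the limit was not always enough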
Target sequence (Q99500 whole entry, looked up): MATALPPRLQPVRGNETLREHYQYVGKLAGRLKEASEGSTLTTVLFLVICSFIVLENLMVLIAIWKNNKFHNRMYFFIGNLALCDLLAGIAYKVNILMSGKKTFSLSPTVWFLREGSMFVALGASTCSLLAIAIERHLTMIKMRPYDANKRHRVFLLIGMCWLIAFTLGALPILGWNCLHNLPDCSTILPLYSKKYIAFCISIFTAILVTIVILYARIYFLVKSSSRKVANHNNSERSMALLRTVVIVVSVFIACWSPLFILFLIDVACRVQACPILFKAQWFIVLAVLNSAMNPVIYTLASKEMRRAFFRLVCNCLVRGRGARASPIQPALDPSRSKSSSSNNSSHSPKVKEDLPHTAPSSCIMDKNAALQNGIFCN
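material = human S1P3 NFAT-BLA reporter CHO cells | schedule = 4 h compound at 37 °C, 2 h substrate at RT | measured by = fluorescent BLA substrate, ex 405 nm, em 460/535 nm ratio | controls = 1 µM S1P reference | replication = primary once, confirmation triplicate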
D1 allo mod: D1 CRE-luciferase signal change, two-sided – cell-based, HEK293 D1, dopamine EC30, D1 allosteric modulator project, primary screen. dopamine EC30 potentiation; actives deviate in either direction. B-score at 10 µM. 5.9% of 58,000 active. D(1A) dopamine receptor (Homo sapiens), P21728;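 active = luminescence count or its row- and column-corrected plate score outside the 99.7% band of the plate's sample wells, on either side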
M1 ag: M1 muscarinic receptor agonists, primary screen, CHO-M1 cells, Fluo-4 calcium, agonist mode; Muscarinic acetylcholine receptor M1; Fluo-4 calcium fluorescence; stronger effect = higher value; B-score at 10 µM; 3% of 64,000 active;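 active = fluorescence rise, raw or as B-score row- and column-corrected plate score, outside the 99.7% band of its plate's samples, either direction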
D1 PAM confirm: D1 receptor positive allosteric modulators, retest, confirmation, cell-based, HEK293 D1, CRE-luciferase, duplicate | shares compounds with D1 allo mod | 88% of 2,200 active | luminescence at 10 µM | dopamine EC30 potentiation; stronger effect = higher value;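 active = luminescence in either of two replicates above the same-plate mean plus 3 SD of the low-dose dopamine control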
D1 no dopamine: D1 receptor agonism without dopamine, confirmation, mechanism study for D1 allosteric modulator project, cell-based, HEK293 D1, CRE-luciferase, secondary assay 1. shares compounds with D1 allo mod. luminescence, no dopamine; stronger effect = higher value. luminescence at 10 µM. 0.8% of 1,900 active; in the data active = luminescence above about 3900
Isoprot counter: counter-screen for D1 modulators: isoproterenol response in HEK293 cells. shares compounds with D1 allo mod. HEK293 D1 CRE-luciferase, isoproterenol EC30 counter-screen. calls only at 10 µM. 63% of 2,200 active;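 active = luminescence in either replicate above plate mean of wells with a partly effective reference agonist dose plus 3 SD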;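 note: isoproterenol raises cAMP through native beta-adrenoceptor Gs so signal bypasses D1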
Starred values were filed as active, the others as inactive; i = inactive; · = not tested or not shown; + = active, no number.

SMILES	S1P1 ag-PAM	M1 antagonist	S1P3 agonist	D1 allo mod	M1 ag	D1 PAM confirm	D1 no dopamine	Isoprot counter
CCOC(=O)C1=C(C)NC2=C(C(=O)CC(C)(C)C2)C1c1cccc(C)n1 (stereo not given)	-5	0.9	0	0.81	0.98	·	·	·
Cn1c(=O)c2c(nc(Sc3ncccn3)n2Cc2ccc(Cl)cc2)n(C)c1=O	0	0.2	1	-0.39	-0.99	·	·	·
CSc1nc2c(c(=O)n1Cc1ccccc1)SC(C)C2 (stereo not given)	-9	-0.73	-1	5.4*	1.1	8668*	1704	+
O=c1[nH]c2ccsc2c(=O)n1-c1ccc(F)cc1	·	0.19	·	0.2	-0.63	·	·	·
Brc1cccc(-c2nnc(SCc3ccon3)n2-c2ccccc2)c1	-3	0.37	-1	3.1	-0.52	·	·	·
COc1ccc(C(=O)N2CCN=C2SCc2cccnc2)cc1OC	-8	-0.076	-1	4.8*	0.14	9852*	1576	+
CCc1c(C)c(C#N)c2nc3ccccc3n2c1N(C)C	-27	2.3*	-1	4.9*	1.1	9428*	1532	+
CCOC(=O)C1=C(N)OC2=C(C(=O)CC(C)(C)C2)C1c1ccccc1OCC#N (stereo not given)	2	0.041	1	0.3	-0.7	·	·	·
CC(C)n1c(=S)[nH]c2c1c(=O)[nH]c(=O)n2C	-6	·	-2	·	·	·	·	·
NS(=O)(=O)c1ccc(CCNC2CC(=O)N(CCc3ccccc3)C2=O)cc1 (stereo not given)	·	0.28	-1	2.3*	0.14	4996	1548	i
CCOC(=O)CSc1nnc(CSc2nc3sc4c(c3c(=O)[nH]2)CCC4)n1C	-4	0.054	-1	2.6*	0.56	7200	1740	i
CCOc1ccc(NC(=O)Nc2ccc3c(c2)N(C)C(=O)CS3)cc1	32	0.0026	0	-0.92	-0.77	·	·	·
CC(=O)Nc1cc2c(cc1C(=O)C(C)C)OCCO2	-9	1.2	0	5.3*	-0.95	14100*	·	+
CC1Cc2ccccc2N1C(=O)CSc1nnc(-c2ccc(S(=O)(=O)N3CCCC3)cc2)o1 (stereo not given)	-25	-0.04	0	-0.74	-0.62	·	·	·
c1csc(-c2nn3c(C4COc5ccccc5O4)nnc3s2)c1 (stereo not given)	-57	-0.15	-1	8.6*	-0.64	18120*	1676	+
O=c1/c(=C/c2cccc3ccccc23)sc2ncnn12	4	0.056	0	3.8*	-0.056	6052	1796	i
CCOC(=O)N1CCC(NC(=O)CCc2c(C)nc3nc(C)nn3c2C)CC1	-32	-0.056	0	·	-0.27	·	·	·
N#Cc1nc(-c2cccs2)oc1NCC1CCCO1 (stereo not given)	-3	1.5	0	13*	-0.51	18624*	·	i
CC(C)Cn1c(N)c(C(=O)COC(=O)c2ccc3c(c2)OCCO3)c(=O)n(C)c1=O	13	-0.62	0	-0.013	3.3	·	·	·
Cn1c(NC(=O)Cc2ccc(F)cc2)cc(=O)n(C)c1=O	-23	-0.13	0	2.4	-0.37	·	·	·
Cc1nc(N2CCOCC2)c2oc3ccccc3c2n1	-56	-0.25	0	4.6*	0.17	13356*	1720	+
O=C(O)CCC(=O)Nc1ccc(Br)cn1	-14	-0.44	0	0.28	0.38	·	·	·
O=C(Cn1c(=O)oc2cc(S(=O)(=O)N3CCCC3)ccc21)NCc1ccccn1	-26	-0.0081	-1	-1.6	1.8	·	·	·
CCOc1cc(C2C(C(=O)N3CCCCC3)=C(C)NC3=C2C(=O)CCC3)cc(Br)c1O (stereo not given)	2	-0.032	-1	0.99	0.23	·	·	·
